For test [1], the target named is T1, Hypoxia-inducible factor 1-alpha (Homo sapiens, UniProt Q16665). Description: Inhibition of hypoxia-induced HIF1alpha transcriptional activity in human HeLa cells expressing HRE-Luc after 12 hrs by luciferase reporter gene assay. The test is classed as cell-based.
Target sequence in this assay (Q16665 whole entry): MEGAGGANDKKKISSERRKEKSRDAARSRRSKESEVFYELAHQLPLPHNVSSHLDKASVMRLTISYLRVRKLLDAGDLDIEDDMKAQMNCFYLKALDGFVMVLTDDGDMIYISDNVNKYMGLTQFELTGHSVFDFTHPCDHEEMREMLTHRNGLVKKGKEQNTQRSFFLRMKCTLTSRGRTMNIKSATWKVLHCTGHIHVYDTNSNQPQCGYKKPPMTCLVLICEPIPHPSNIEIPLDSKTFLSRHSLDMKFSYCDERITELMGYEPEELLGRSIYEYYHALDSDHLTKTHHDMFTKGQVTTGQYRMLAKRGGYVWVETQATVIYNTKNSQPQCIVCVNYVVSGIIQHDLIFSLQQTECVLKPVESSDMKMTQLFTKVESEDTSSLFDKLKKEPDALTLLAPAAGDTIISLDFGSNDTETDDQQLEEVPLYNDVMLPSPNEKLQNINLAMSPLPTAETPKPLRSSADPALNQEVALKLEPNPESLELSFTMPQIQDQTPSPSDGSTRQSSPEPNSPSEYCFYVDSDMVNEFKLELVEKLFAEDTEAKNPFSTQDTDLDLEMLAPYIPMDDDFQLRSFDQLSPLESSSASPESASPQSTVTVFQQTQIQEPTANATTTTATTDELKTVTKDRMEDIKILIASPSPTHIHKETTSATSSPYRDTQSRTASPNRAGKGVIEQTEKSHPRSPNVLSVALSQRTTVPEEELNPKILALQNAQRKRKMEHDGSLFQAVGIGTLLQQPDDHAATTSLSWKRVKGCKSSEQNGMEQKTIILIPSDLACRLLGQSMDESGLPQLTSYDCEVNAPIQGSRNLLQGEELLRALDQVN
In test [2] the test system is PC-3. Description: Cytotoxicity against human PC3 cells after 72 hrs by MTT assay. The test is classed as functional, cell-based. Conditions: PC-3, 72 h. An outline of the steps:
(§1)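 Cells exposed to compound at 0.1–30 μM for 72 h; viability read by MTT assay.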
(Formazan colour is commonly taken as a measure of viable cells.)

Test [3] has as its system HeLa. Description: Cytotoxicity against human HeLa cells after 72 hrs by MTT assay. The test is classed as functional, cell-based. An outline of the steps:
as §1

Test [4] relates to HepG2. Description: Cytotoxicity against human HepG2 cells after 72 hrs by MTT assay. The test is classed as functional, cell-based. The conditions noted are these: HepG2, 72 h. An outline of the steps:
as §1

Test [5] relates to HCT-116. Description: Cytotoxicity against human HCT116 cells after 72 hrs by MTT assay. Type of test: functional, cell-based. Conditions: HCT-116, 72 h. An outline of the steps: as §1
In test [6] the target is T1, Hypoxia-inducible factor 1-alpha. Description: Inhibition of hypoxia-induced HIF1alpha transcriptional activity in human HeLa cells expressing HRE-Luc at 30 uM after 12 hrs by luciferase reporter gene assay. Type of test: cell-based. An outline of the steps:
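Reporter HeLa cells stably carrying HRE-firefly luciferase plus CMV-renilla luciferase, incubated 12 h with compound under 1% oxygen. Supernatant removed, then dual luciferase assay. Triplicate samples, mean ± SD.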
(In general: In a reporter assay the amount or activity of a reporter protein is the signal.)
Target sequence in this assay (Q16665 whole entry, looked up): as the sequence (Q16665 whole entry) above

Test [7] concerns HeLa. Description: Inhibition of hypoxia-induced HIF1alpha nuclear translocation in human HeLa cells at 30 uM after 4 hrs by immunofluorescence analysis. Type of test: functional, cell-based. An outline of the steps:
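Under 1% oxygen, HeLa cells incubated 4 h with compound. HIF-1α localization imaged by immunofluorescence with specific antibody; nuclei stained with DAPI.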

Test [8] has as its system HeLa. As to the kind of experiment: Inhibition of hypoxia-induced HIF1alpha accumulation in human HeLa cells at 30 uM after 4 hrs by Western blot analysis. The test is classed as functional, cell-based. An outline of the steps: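 HeLa cells under hypoxia (1% oxygen) treated with compound for 4 h at a range of concentrations. HIF-1α protein detected by immunoblot with specific antibody, tubulin as internal control.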
(In western blotting, separated proteins are transferred to a membrane and probed.)

The subject of test [9] is HeLa. The conditions noted are these: Homo sapiens, 0.1 to 10 uM.
For test [10], the system named is HeLa. Conditions: Homo sapiens, 1 uM.
The test system of test [11] is HeLa. The conditions noted are these: Homo sapiens, 0.001 to 1 uM.

Each structure is given as a SMILES string. Activity calls are given as the source filed them. No cut-off for these calls is given here.

The values that follow come from ChEMBL document CHEMBL2321789, “Discovery of Indenopyrazoles as a New Class of Hypoxia Inducible Factor (HIF)-1 Inhibitors” (ACS Med Chem Lett, 2013).

As for `Nc1ccc(NC(=O)Nc2cccc3c2C(=O)c2c-3n[nH]c2-c2ccc3c(c2)OCO3)cc1`, 0.214 µM corresponded to half-maximal inhibition in [1] (IC50).
Take `c1ccc(Nc2[nH]nc3c2Cc2ccccc2-3)cc1`: the IC50 (commonly the concentration that inhibits the measured activity by half) in test [1] is greater than 30 µM.
In the case of `COc1ccc2c(c1)-c1n[nH]c(Nc3ccccc3)c1C2`, the IC50 in [2] is greater than 30 µM; in [3] it was 13.4 µM; in [4] it was 15.4 µM; in test [5], 1.5 µM; in [1], greater than 30 µM. Moreover, the inhibition – broadly, the drop in the measured response relative to a control, in per cent – in test [6] was determined as 18%.
Consider `COC(=O)c1ccc(O)c(NC(=O)COc2ccc(C34CC5CC(CC(C5)C3)C4)cc2)c1`, for which the inhibition entry in test [7] and in [8] was “Active” throughout. Besides, the IC50 was greater than 30 µM in test [2]; greater than 30 µM in test [3]; greater than 30 µM in [4]; greater than 30 µM in test [5]; 21 µM in test [1].
For the compound `c1ccc2c(c1)Cc1c-2n[nH]c1Nc1ccc2c(c1)OCCO2`, in test [1], inhibition was half-maximal at 0.014 µM (IC50).
`c1ccc2c(c1)Cc1c(Nc3ccc4c(c3)OCCO4)n[nH]c1-2`: the IC50 in test [2] came out at 25.4 µM; in test [3], 1.8 µM; in test [4] it was 3.7 µM; in test [5] it was 2.1 µM. Moreover, the inhibition entry in test [9], in test [10] and in test [11] was “inactive” in each case.
Regarding `c1ccc(Nc2n[nH]c3c2Cc2cc4c(cc2-3)OCO4)cc1`, the half-inhibitory concentration (IC50) in [2] was 22.3 µM; in test [3], 8.5 µM; in test [4], 11.2 µM; in test [5], 5.2 µM. For the same compound, the inhibition in test [6] is 28%.
Take `COc1ccc(Nc2n[nH]c3c2Cc2ccccc2-3)cc1OC`: the IC50 in test [2] was greater than 30 µM; in [3] it was 1.8 µM; in test [4], 3.8 µM; in [5], 0.73 µM; in [1], 3.2 µM.
`c1ccc(Nc2n[nH]c3c2Cc2ccccc2-3)cc1`: the IC50 was greater than 30 µM in test [2], 17.6 µM in [3], 24.2 µM in test [4] and 17.5 µM in test [5]. Moreover, in [6], the inhibition worked out at 0%.
On to `c1ccc(Nc2[nH]nc3c2Cc2cc4c(cc2-3)OCO4)cc1`, for which the IC50 in [1] was greater than 30 µM.
With `COc1cccc2c1Cc1c-2n[nH]c1Nc1ccccc1`, the IC50 in test [2] was 21.7 µM; in test [3], 1.6 µM; in test [4] it was 5.2 µM; in [5] it was 2.3 µM; in [1], greater than 30 µM. The compound further had an inhibition in test [6] of 41%.
Regarding `COc1ccc(Nc2n[nH]c3c2Cc2ccccc2-3)cc1`, the IC50 in test [2] is 28.8 µM; in [3] it was 2.6 µM; in test [4], 9.1 µM; in test [5], 3.1 µM; in test [1] it was 1.4 µM.
For `OCc1ccc(-c2nn(Cc3ccccc3)c3ccccc23)o1`, the IC50 in test [2] is greater than 30 µM; in [3], 29.3 µM; in test [4] it was 2.2 µM; in test [5], 2.2 µM.
Turning to `COc1cc2c(cc1OC)-c1n[nH]c(Nc3ccccc3)c1C2`, the IC50 was 0.72 µM in test [2]; less than 0.1 µM in [3]; 0.24 µM in test [4]; less than 0.1 µM in test [5]; greater than 30 µM in test [1]. The compound also yielded an inhibition in test [6] of 0%.
In the case of `COc1cccc2c1Cc1c(Nc3ccc4c(c3)OCCO4)n[nH]c1-2`, the IC50 in test [2] came to 6.9 µM; in test [3], 2.1 µM; in test [4] it was 7 µM; in [5] it was 5.9 µM; in test [1] it was 0.034 µM.
For the compound `COc1ccc2c(c1)Cc1c-2n[nH]c1Nc1ccccc1`, the IC50 is less than 0.1 µM in [2]; less than 0.1 µM in test [3]; less than 0.1 µM in test [4]; less than 0.1 µM in [5]; greater than 30 µM in test [1]. The compound also showed an inhibition in test [6] of 28%.
Regarding `COc1cccc(Nc2n[nH]c3c2Cc2ccccc2-3)c1`, the IC50 in test [2] is greater than 30 µM; in [3], 2.9 µM; in [4], 6.8 µM; in [5], 2.2 µM; in test [1] it was 6.1 µM.
For `c1ccc2c(c1)Cc1c-2n[nH]c1Nc1ccc2c(c1)OCO2` the same measures were 23.7 µM, 5.8 µM, 12.7 µM, 6.9 µM and 0.27 µM.
Turning to `COc1cccc2c1-c1[nH]nc(Nc3ccccc3)c1C2`, the IC50 in test [2] was 3.2 µM; in test [3], 0.57 µM; in test [4] it was 0.75 µM; in test [5], 0.57 µM; in [1] it was greater than 30 µM. In addition, in [6], the inhibition is 3%.
